Common to all, as to format: functional, cell-based
The target of series [1] is T1, Solute carrier organic anion transporter family member 2B1 (Homo sapiens, UniProt O94956).
T1 sequence (O94956 whole entry): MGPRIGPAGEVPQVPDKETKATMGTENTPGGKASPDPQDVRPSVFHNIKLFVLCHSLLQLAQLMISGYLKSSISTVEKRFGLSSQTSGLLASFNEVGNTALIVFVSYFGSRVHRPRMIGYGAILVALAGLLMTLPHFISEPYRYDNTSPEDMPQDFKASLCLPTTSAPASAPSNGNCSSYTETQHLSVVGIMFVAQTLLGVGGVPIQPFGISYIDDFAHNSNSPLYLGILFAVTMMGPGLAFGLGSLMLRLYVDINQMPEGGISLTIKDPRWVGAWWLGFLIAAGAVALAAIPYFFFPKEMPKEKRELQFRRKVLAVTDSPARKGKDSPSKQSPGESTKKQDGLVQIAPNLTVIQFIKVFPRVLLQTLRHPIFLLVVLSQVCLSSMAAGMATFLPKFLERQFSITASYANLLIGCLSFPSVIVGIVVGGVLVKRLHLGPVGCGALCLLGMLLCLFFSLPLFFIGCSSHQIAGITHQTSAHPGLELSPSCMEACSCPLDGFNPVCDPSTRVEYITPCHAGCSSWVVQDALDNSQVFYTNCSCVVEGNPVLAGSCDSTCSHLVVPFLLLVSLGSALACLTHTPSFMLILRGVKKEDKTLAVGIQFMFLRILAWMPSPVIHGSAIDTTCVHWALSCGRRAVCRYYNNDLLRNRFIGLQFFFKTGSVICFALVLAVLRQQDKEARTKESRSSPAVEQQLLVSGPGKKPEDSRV
The experiment in a line: TP_TRANSPORTER: uptake (pH 5.0) of Lactate at a concentration of 1.91 u M in OATP-B-expressing HEK293 cells. Conditions: hek293, pH 5, 1.91 µM. Put shortly:
(§1)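 HEK293 cells transiently transfected with pcDNA3/OATP-B (calcium phosphate) or empty vector were used 40-48 h later. Suspensions were preincubated 20 min at 37°C in HEPES saline (pH 7.4), then incubated 10 min in MES/Tris-buffered uptake medium (pH 5.0 or 7.4). Cells were separated by silicone-oil centrifugal filtration. Uptake was inulin-corrected, expressed as µL/mg protein, and mock-subtracted; n=3-4.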

Series [2] has as its target T1, Solute carrier organic anion transporter family member 2B1. The experiment in a line: TP_TRANSPORTER: uptake (pH 7.4) of Lactate at a concentration of 1.91 u M in OATP-B-expressing HEK293 cells. To be noted: hek293, pH 7.4, 1.91 µM. Summed up:
as §1

Series [3] has the same target. As to the kind of experiment: TP_TRANSPORTER: uptake (pH 7.4) of Estradiol-17beta-D-glucuronide at a concentration of 5.72 nM in OATP-B-expressing HEK293 cells. To be noted: hek293, pH 7.4, 0.00572 µM. Put shortly:
(§2)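 HEK293 cells transiently transfected with OATP-B cDNA (calcium phosphate) or vector alone (mock), used 40-48 h later as suspensions. Preincubated 20 min at 37°C in HEPES buffer pH 7.4, then incubated with radiolabeled compound in uptake medium pH 5.0 or 7.4. DHEAS was taken up for 5 min; estradiol-17ß-glucuronide for 10 min. Cells separated by silicone oil/paraffin centrifugal filtration and counted by scintillation. Uptake (µL/mg protein) corrected for [14C]inulin adsorption; mock subtracted; n=3 or 4.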

Series [4] has the same target. The experiment in a line: TP_TRANSPORTER: uptake (pH 5.0) of Estradiol-17beta-D-glucuronide at a concentration of 5.72 nM in OATP-B-expressing HEK293 cells. To be noted: hek293, pH 5, 0.00572 µM. Put shortly: as §2
For series [5] the target is unchanged. The experiment in a line: TP_TRANSPORTER: uptake (pH 5.0) of Estrone-3-sulfate at a concentration of 5.43 nM in OATP-B-expressing HEK293 cells. To be noted: hek293, pH 5, 0.00543 µM. Put shortly: (§3)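 OATP-B- or vector-transfected HEK293 cells were harvested 40-48 h after transfection and preincubated 20 min at 37°C in pH 7.4 HEPES saline. [3H]estrone-3-sulfate uptake was run for 1 min in uptake medium at pH 5.0 or 7.4 and stopped by silicone-oil centrifugal filtration. Radioactivity was counted by scintillation, corrected for [14C]inulin adsorption and given as µL/mg protein. Mock uptake was subtracted; n=3-4.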

The target is the same in series [6]. As to the kind of experiment: TP_TRANSPORTER: uptake (pH 7.4) of Estrone-3-sulfate at a concentration of 5.43 nM in OATP-B-expressing HEK293 cells. Conditions: hek293, pH 7.4, 0.00543 µM. Summed up: as §3
For series [7] the target is unchanged. The experiment in a line: TP_TRANSPORTER: uptake (pH 5.0) of Fexofenadine at a concentration of 10 u M in OATP-B-expressing HEK293 cells. To be noted: hek293, pH 5, 10 µM. Put shortly:
(§4)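 Transiently transfected OATP-B or mock HEK293 cells were preincubated 20 min at 37°C (pH 7.4), then exposed for 30 min to uptake medium at pH 5.0 or 7.4. Pellets were collected through silicone oil, sonicated, extracted in 50% methanol, dried and quantified by HPLC (ODS column, fluorescence ex 240/em 290 nm). Results are µL/mg protein after mock subtraction; n=3-4.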

The target is the same in series [8]. The experiment in a line: TP_TRANSPORTER: uptake (pH 7.4) of Fexofenadine at a concentration of 10 u M in OATP-B-expressing HEK293 cells. Conditions: hek293, pH 7.4, 10 µM. Put shortly: as §4
Series [9] has the same target. As to the kind of experiment: TP_TRANSPORTER: uptake (pH 5.0) of Dehydroepiandrosterone-3-sulfate at a concentration of 2.98 nM in OATP-B-expressing HEK293 cells. Conditions: hek293, pH 5, 0.00298 µM. Summed up: as §2
Series [10] shares this target. The experiment in a line: TP_TRANSPORTER: uptake (pH 7.4) of Dehydroepiandrosterone-3-sulfate at a concentration of 2.98 nM in OATP-B-expressing HEK293 cells. To be noted: hek293, pH 7.4, 0.00298 µM. Put shortly:
as §2

Series [11] shares this target. As to the kind of experiment: TP_TRANSPORTER: uptake (pH 7.4) of Pravastatin at a concentration of 14.7 u M in OATP-B-expressing HEK293 cells. To be noted: hek293, pH 7.4, 14.7 µM. Summed up:
as §1

Series [12] has the same target. The experiment in a line: TP_TRANSPORTER: uptake (pH 5.0) of Pravastatin at a concentration of 14.7 u M in OATP-B-expressing HEK293 cells. Conditions: hek293, pH 5, 14.7 µM. Summed up:
as §1

Substrate in series [13]: CC[C@H](C)C(=O)O[C@H]1C[C@H](O)C=C2C=C[C@H](C)[C@H](CC[C@@H](O)C[C@@H](O)CC(=O)O)[C@H]21
The experiment in a line: (§5) TP_TRANSPORTER: uptake (pH 5.0) in OATP-B-expressing HEK293 cells.

Substrate in series [14]: C[C@]12CC[C@@H]3c4ccc(OS(=O)(=O)O)cc4CC[C@H]3[C@@H]1CCC2=O
Described as §5.

Substrate in series [15]: C[C@]12CC[C@@H]3c4ccc(OS(=O)(=O)O)cc4CC[C@H]3[C@@H]1CCC2=O
The experiment in a line: TP_TRANSPORTER: uptake (pH 7.4) in OATP-B-expressing HEK293 cells. Summed up:
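OATP-B- or mock-transfected HEK293 suspensions. Preincubated 20 min at 37°C at pH 7.4, then substrate uptake in medium at pH 7.4 (Tris-adjusted). Uptake was separated by centrifugal filtration through oil and measured by scintillation, or by HPLC-fluorescence for fexofenadine. Expressed as cell-to-medium ratio (µL/mg protein), corrected by [14C]inulin space; OATP-B-specific = transfected minus mock; n=3 or 4.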

What is called Km is the concentration of substrate that gives half-maximal velocity.

In the case of `C[C@@H](O)C(=O)O` [D-LACTIC ACID], the Activity result in series [1] and in series [2] was “is not a substrate [-]” throughout.

For `C[C@]12CC[C@@H]3c4ccc(O)cc4CC[C@H]3[C@@H]1CC[C@@H]2O[C@@H]1O[C@H](C(=O)O)[C@@H](O)[C@H](O)[C@H]1O` [ESTRADIOL 17B GLUCURONIDE], the Activity result in series [3] and in series [4] was “is not a substrate [-]” in each case.

Consider `C[C@]12CC[C@@H]3c4ccc(OS(=O)(=O)O)cc4CC[C@H]3[C@@H]1CCC2=O` [ESTRONE SULFURIC ACID], for which the Activity entry in series [5] and in [6] was “substrate [+]” each time.

Regarding `CC(C)(C(=O)O)c1ccc(C(O)CCCN2CCC(C(O)(c3ccccc3)c3ccccc3)CC2)cc1` (stereo not given) [FEXOFENADINE], the Activity entry in series [7] and in series [8] was “substrate [+]” throughout.

`C[C@]12CC[C@H](OS(=O)(=O)O)CC1=CC[C@@H]1[C@@H]2CC[C@]2(C)C(=O)CC[C@@H]12` [PRASTERONE SULFURIC ACID]: the Activity entry in series [9] and in [10] was “substrate [+]” in each case.

In the case of `CC[C@H](C)C(=O)O[C@H]1C[C@H](O)C=C2C=C[C@H](C)[C@H](CC[C@@H](O)C[C@@H](O)CC(=O)O)[C@H]21` [PRAVASTATIN], the Activity entry in [11] is “is not a substrate [-]”; in [12] it was “substrate [+]”.

B1: Solute carrier organic anion transporter family member 2B1 (Homo sapiens) (protein)
chain: MGPRIGPAGEVPQVPDKETKATMGTENTPGGKASPDPQDVRPSVFHNIKLFVLCHSLLQLAQLMISGYLKSSISTVEKRFGLSSQTSGLLASFNEVGNTALIVFVSYFGSRVHRPRMIGYGAILVALAGLLMTLPHFISEPYRYDNTSPEDMPQDFKASLCLPTTSAPASAPSNGNCSSYTETQHLSVVGIMFVAQTLLGVGGVPIQPFGISYIDDFAHNSNSPLYLGILFAVTMMGPGLAFGLGSLMLRLYVDINQMPEGGISLTIKDPRWVGAWWLGFLIAAGAVALAAIPYFFFPKEMPKEKRELQFRRKVLAVTDSPARKGKDSPSKQSPGESTKKQDGLVQIAPNLTVIQFIKVFPRVLLQTLRHPIFLLVVLSQVCLSSMAAGMATFLPKFLERQFSITASYANLLIGCLSFPSVIVGIVVGGVLVKRLHLGPVGCGALCLLGMLLCLFFSLPLFFIGCSSHQIAGITHQTSAHPGLELSPSCMEACSCPLDGFNPVCDPSTRVEYITPCHAGCSSWVVQDALDNSQVFYTNCSCVVEGNPVLAGSCDSTCSHLVVPFLLLVSLGSALACLTHTPSFMLILRGVKKEDKTLAVGIQFMFLRILAWMPSPVIHGSAIDTTCVHWALSCGRRAVCRYYNNDLLRNRFIGLQFFFKTGSVICFALVLAVLRQQDKEARTKESRSSPAVEQQLLVSGPGKKPEDSRV
On to B1, for which the Michaelis constant (Km) was found to be 2250 µM in [13], 13.1 µM in series [14] and 8.09 µM in series [15].

The values above are taken from ChEMBL document CHEMBL2073884, “Functional characterization of pH-sensitive organic anion transporting polypeptide OATP-B in human” (J Pharmacol Exp Ther, 2004).
